{
  "source": "ChEMBL document CHEMBL3232844",
  "about": "“Synthesis and structure activity relationships of schweinfurthin indoles” (2014)",
  "assay_type_in_all_cases": "functional",
  "key": {"CCRF-CEM": {"test_system": "CCRF-CEM", "experiment": "Cytotoxicity against human CCRF-CEM cells"}, "SK-MEL-5": {"test_system": "SK-MEL-5", "experiment": "Cytotoxicity against human SK-MEL-5 cells", "in_short": "(§1)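 Tested in a 60-cell-line human tumor panel screen; the read-out is growth inhibition, reported as GI50 for each cell line.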"}, "NCI-H322M": {"test_system": "NCI-H322M", "experiment": "Cytotoxicity against human NCI-H322M cells", "in_short": "as §1"}, "[1]": {"experiment": "Cytotoxicity against human UACC62 cells", "in_short": "(§2)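 Cell line run as part of the 60-cell-line screening panel; growth inhibition was reported as a GI50 for each line.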"}, "COLO 205": {"test_system": "COLO 205", "experiment": "Cytotoxicity against human COLO205 cells", "in_short": "as §1"}, "NCI-H522": {"test_system": "NCI-H522", "experiment": "Cytotoxicity against human NCI-H522 cells", "in_short": "as §1"}, "MDA-MB-468": {"test_system": "MDA-MB-468", "experiment": "Cytotoxicity against human MDA-MB-468 cells", "in_short": "as §1"}, "RPMI-8226": {"test_system": "RPMI-8226", "experiment": "Cytotoxicity against human RPMI8226 cells", "in_short": "as §1"}, "SK-MEL-28": {"test_system": "SK-MEL-28", "experiment": "Cytotoxicity against human SK-MEL-28 cells", "in_short": "as §1"}, "PC-3": {"test_system": "PC-3", "experiment": "Cytotoxicity against human PC3 cells", "in_short": "as §1"}, "SW-620": {"test_system": "SW-620", "experiment": "Cytotoxicity against human SW620 cells", "in_short": "as §2"}, "SNB-19": {"test_system": "SNB-19", "experiment": "Cytotoxicity against human SNB19 cells", "in_short": "as §1"}, "HOP-62": {"test_system": "HOP-62", "experiment": "Cytotoxicity against human HOP62 cells", "in_short": "as §1"}, "Malme-3M": {"test_system": "Malme-3M", "experiment": "Cytotoxicity against human MALME-3M cells", "in_short": "as §1"}, "HOP-92": {"test_system": "HOP-92", "experiment": "Cytotoxicity against human HOP92 cells", "in_short": "as §1"}, "[2]": {"experiment": "Cytotoxicity against human Hs578T cells", "settings": "Hs-578T", "in_short": "as §1"}, "SR": {"test_system": "SR", "experiment": "Cytotoxicity against human SR cells", "in_short": "as §2"}, "[3]": {"settings": "read-out: pLC50 (the source's name) (converted)"}},
  "data": [
    {"smiles": "CC1(C)[C@H](O)CC[C@@]2(C)Oc3c(O)cc(/C=C/c4cc(O)c5cc[nH]c5c4)cc3C[C@H]12", "values": [
      {"measurement": "GI50", "setting": "CCRF-CEM", "result": 219, "unit": "nM"},
      {"measurement": "CC50", "setting": "CCRF-CEM; [3]", "result": "> 100", "unit": "µM"},
      {"measurement": "TGI", "setting": "CCRF-CEM; read-out: pTGI (converted)", "result": 14.1, "unit": "µM"},
      {"measurement": "GI50", "setting": "SK-MEL-5", "result": 372, "unit": "nM"},
      {"measurement": "CC50", "setting": "SK-MEL-5; [3]", "result": 3.98, "unit": "µM"},
      {"measurement": "TGI", "setting": "SK-MEL-5; read-out: pTGI (converted)", "result": 1510, "unit": "nM"},
      {"measurement": "GI50", "setting": "NCI-H322M", "result": 7.08, "unit": "µM"},
      {"measurement": "CC50", "setting": "NCI-H322M; [3]", "result": 95.5, "unit": "µM"},
      {"measurement": "TGI", "setting": "NCI-H322M; read-out: pTGI (converted)", "result": 33.9, "unit": "µM"},
      {"measurement": "GI50", "setting": "[1]; UACC-62", "result": 617, "unit": "nM"},
      {"measurement": "CC50", "setting": "[1]; UACC-62, read-out: pLC50 (the source's name) (converted)", "result": 33.9, "unit": "µM"},
      {"measurement": "TGI", "setting": "[1]; UACC-62, read-out: pTGI (converted)", "result": 6.46, "unit": "µM"},
      {"measurement": "GI50", "setting": "COLO 205", "result": 2190, "unit": "nM"},
      {"measurement": "CC50", "setting": "COLO 205; [3]", "result": 11.7, "unit": "µM"},
      {"measurement": "TGI", "setting": "COLO 205; read-out: pTGI (converted)", "result": 4.79, "unit": "µM"},
      {"measurement": "GI50", "setting": "NCI-H522", "result": 1070, "unit": "nM"},
      {"measurement": "CC50", "setting": "NCI-H522; [3]", "result": 38, "unit": "µM"},
      {"measurement": "TGI", "setting": "NCI-H522; read-out: pTGI (converted)", "result": 6.92, "unit": "µM"},
      {"measurement": "GI50", "setting": "MDA-MB-468", "result": 1200, "unit": "nM"},
      {"measurement": "LC50", "setting": "MDA-MB-468", "result": 36.3, "unit": "µM"},
      {"measurement": "TGI", "setting": "MDA-MB-468; read-out: pTGI (converted)", "result": 5.13, "unit": "µM"},
      {"measurement": "GI50", "setting": "RPMI-8226", "result": 15.8, "unit": "nM"},
      {"measurement": "CC50", "setting": "RPMI-8226; [3]", "result": 11.5, "unit": "µM"},
      {"measurement": "TGI", "setting": "RPMI-8226; read-out: pTGI (converted)", "result": 66.1, "unit": "nM"},
      {"measurement": "GI50", "setting": "SK-MEL-28", "result": 6.17, "unit": "µM"},
      {"measurement": "CC50", "setting": "SK-MEL-28; [3]", "result": "> 100", "unit": "µM"},
      {"measurement": "TGI", "setting": "SK-MEL-28; read-out: pTGI (converted)", "result": "> 100", "unit": "µM"},
      {"measurement": "GI50", "setting": "PC-3", "result": 245, "unit": "nM"},
      {"measurement": "LC50", "setting": "PC-3", "result": 55, "unit": "µM"},
      {"measurement": "TGI", "setting": "PC-3; read-out: pTGI (converted)", "result": 4.07, "unit": "µM"},
      {"measurement": "GI50", "setting": "SW-620", "result": 214, "unit": "nM"},
      {"measurement": "CC50", "setting": "SW-620; [3]", "result": 6.46, "unit": "µM"},
      {"measurement": "TGI", "setting": "SW-620; read-out: pTGI (converted)", "result": 1350, "unit": "nM"},
      {"measurement": "GI50", "setting": "SNB-19", "result": 1120, "unit": "nM"},
      {"measurement": "CC50", "setting": "SNB-19; [3]", "result": "> 100", "unit": "µM"},
      {"measurement": "TGI", "setting": "SNB-19; read-out: pTGI (converted)", "result": 26.9, "unit": "µM"},
      {"measurement": "GI50", "setting": "HOP-62", "result": 631, "unit": "nM"},
      {"measurement": "CC50", "setting": "HOP-62; [3]", "result": "> 100", "unit": "µM"},
      {"measurement": "TGI", "setting": "HOP-62; read-out: pTGI (converted)", "result": 7.08, "unit": "µM"},
      {"measurement": "GI50", "setting": "Malme-3M", "result": 3.02, "unit": "µM"},
      {"measurement": "CC50", "setting": "Malme-3M; [3]", "result": 60.3, "unit": "µM"},
      {"measurement": "TGI", "setting": "Malme-3M; read-out: pTGI (converted)", "result": 17, "unit": "µM"},
      {"measurement": "GI50", "setting": "HOP-92", "result": 501, "unit": "nM"},
      {"measurement": "CC50", "setting": "HOP-92; [3]", "result": "> 100", "unit": "µM"},
      {"measurement": "TGI", "setting": "HOP-92; read-out: pTGI (converted)", "result": 5.5, "unit": "µM"},
      {"measurement": "GI50", "setting": "[2]", "result": 10, "unit": "nM"},
      {"measurement": "LC50", "setting": "[2]", "result": "> 100", "unit": "µM"},
      {"measurement": "TGI", "setting": "[2]; read-out: pTGI (converted)", "result": 427, "unit": "nM"},
      {"measurement": "GI50", "setting": "SR", "result": 123, "unit": "nM"},
      {"measurement": "CC50", "setting": "SR; [3]", "result": "> 100", "unit": "µM"},
      {"measurement": "TGI", "setting": "SR; read-out: pTGI (converted)", "result": 21.4, "unit": "µM"}
    ]}
  ]
}
